The test has as its system Radical scavenging activity. Briefly: Antioxidant activity assessed as DPPH free radical scavenging activity after 30 mins. It is filed as functional. In outline:
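Test samples in EtOH mixed with 100 µM ethanolic DPPH and incubated at 37 °C for 30 min. Absorbance was read at 515 nm. Percent inhibition was calculated against an ethanol-treated control. IC50 is the sample concentration that scavenges 50% of DPPH radicals.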
In general terms: DPPH is a stable violet radical that fades when it is reduced.

SMILES strings stand for the structures. Values after ≈ are worked out from the molar mass of the structure shown.

These results are taken from ChEMBL document CHEMBL1150647, “New diarylheptanoids from the stems of Carpinus cordata” (J Nat Prod, 2002).

For orientation: IC50 means the concentration that gives 50% inhibition. With `O=C1CC[C@H](O)Cc2ccc(O)c(c2)-c2cc(ccc2O)C[C@H]1O` [CASUARINONDIOL], the IC50 is > 100 µg/mL. As for `COC(=O)c1cc(O)c(O)c(O[C@@H]2O[C@H](COC(=O)c3cc(O)c(O)c(O)c3)[C@@H](O)[C@H](O)[C@H]2O)c1`, the 50% inhibitory concentration (IC50) was determined as 4.9 µg/mL (≈ 9.83 µM). Regarding `COC(=O)c1cc(O)c(O)c(O)c1` [GALLIC ACID METHYL ESTER], the 50% inhibitory concentration (IC50) turned out to be 4.9 µg/mL (≈ 26.6 µM). Take `Oc1cc(O)c2c(c1)O[C@H](c1ccc(O)c(O)c1)[C@@H](O)C2` [CIANIDANOL]: the IC50 is 2.7 µg/mL (≈ 9.3 µM). On to `COC(=O)c1cc(O)c(O)c(O[C@@H]2O[C@H](CO)[C@@H](O)[C@H](O)[C@H]2O)c1`, for which the IC50 came to 4.6 µg/mL (≈ 13.3 µM).

With `O=C1CCc2ccc(O)c(c2)-c2cc(ccc2O)C[C@H](O)[C@H](O)[C@H]1O` [CARPINONTRIOL B], the IC50 was 80.2 µg/mL (≈ 233 µM). Turning to `COC(=O)c1cc(O)c(O[C@@H]2O[C@H](CO)[C@@H](O)[C@H](O)[C@H]2O)c(O)c1`, the IC50 was > 100 µg/mL. Consider `Oc1ccc(/C=C/c2cc(O)cc(O)c2)cc1` [RESVERATROL], for which the IC50 was 16.2 µg/mL (≈ 71 µM). Regarding `O=C(O[C@@H]1Cc2c(O)cc(O)cc2O[C@@H]1c1cc(O)c(O)c(O)c1)c1cc(O)c(O)c(O)c1` [EPIGALOCATECHIN GALLATE], the IC50 was determined as 2.7 µg/mL (≈ 5.89 µM). As to `O=C1C[C@@H](O)[C@@H](O)Cc2ccc(O)c(c2)-c2cc(ccc2O)C[C@H]1O` [CARPINONTRIOLS A], the IC50 was > 100 µg/mL.
